Assay results reported in ChEMBL document CHEMBL1157759, “Discovery of GS-9131: Design, synthesis and optimization of amidate prodrugs of the novel nucleoside phosphonate HIV reverse transcriptase (RT) inhibitor GS-9148” (Bioorg Med Chem, 2010).

Tests used:
[1] = Cytotoxicity against human MT2 cells after 5 days by XTT assay
[2] = system: Human immunodeficiency virus 1; experiment: Antiviral activity against HIV1 3B infected in human MT2 cells assessed as inhibition of virus-induced cytopathic effect after 5 days by XTT assay; type: functional, organism-based
[3] = Hydrolytic stability assessed as compound degradation per ug of protein at 10 uM after 90 mins by scintillation counting in presence of human recombinant cathepsin A; details: 1.5 h
PBMC [4] = experiment: Metabolic stability in cathepsin A-overexpressing human PBMC assessed as compound degradation per ug of protein at 10 uM after 120 mins by scintillation counting; details: 2 h, 30 µM
[5] = Half life in dog hepatocytes at 2 uM by LC/MS/MS analysis; details: for t1/2: 2 µM; for half-life at 2 µM: t1/2
[6] = Half life in human hepatocytes at 2 uM by LC/MS/MS analysis; details: t1/2
[7] = Half life in dog intestine S9 fraction at 2 uM by LC/MS/MS analysis; details: for half-life at 2 µM: intestine S9 fraction, t1/2
[8] = Half life in human intestine S9 fraction at 2 uM by LC/MS/MS analysis
[9] = Bioavailability in iv dosed Beagle dog; details: in vivo
[10] = Clearance in iv dosed Beagle dog after 24 hrs; details: in vivo
[11] = Oral bioavailability in Beagle dog; details: in vivo
[12] = target: Human immunodeficiency virus type 1 reverse transcriptase (Human immunodeficiency virus 1, UniProt Q72547); experiment: Inhibition of HIV1 reverse transcriptase
[13] = target: T1, DNA polymerase subunit gamma-1 (Homo sapiens) (UniProt P54098); experiment: Inhibition of human recombinant DNA polymerase gamma by scintillation counting
T1 sequence (whole entry): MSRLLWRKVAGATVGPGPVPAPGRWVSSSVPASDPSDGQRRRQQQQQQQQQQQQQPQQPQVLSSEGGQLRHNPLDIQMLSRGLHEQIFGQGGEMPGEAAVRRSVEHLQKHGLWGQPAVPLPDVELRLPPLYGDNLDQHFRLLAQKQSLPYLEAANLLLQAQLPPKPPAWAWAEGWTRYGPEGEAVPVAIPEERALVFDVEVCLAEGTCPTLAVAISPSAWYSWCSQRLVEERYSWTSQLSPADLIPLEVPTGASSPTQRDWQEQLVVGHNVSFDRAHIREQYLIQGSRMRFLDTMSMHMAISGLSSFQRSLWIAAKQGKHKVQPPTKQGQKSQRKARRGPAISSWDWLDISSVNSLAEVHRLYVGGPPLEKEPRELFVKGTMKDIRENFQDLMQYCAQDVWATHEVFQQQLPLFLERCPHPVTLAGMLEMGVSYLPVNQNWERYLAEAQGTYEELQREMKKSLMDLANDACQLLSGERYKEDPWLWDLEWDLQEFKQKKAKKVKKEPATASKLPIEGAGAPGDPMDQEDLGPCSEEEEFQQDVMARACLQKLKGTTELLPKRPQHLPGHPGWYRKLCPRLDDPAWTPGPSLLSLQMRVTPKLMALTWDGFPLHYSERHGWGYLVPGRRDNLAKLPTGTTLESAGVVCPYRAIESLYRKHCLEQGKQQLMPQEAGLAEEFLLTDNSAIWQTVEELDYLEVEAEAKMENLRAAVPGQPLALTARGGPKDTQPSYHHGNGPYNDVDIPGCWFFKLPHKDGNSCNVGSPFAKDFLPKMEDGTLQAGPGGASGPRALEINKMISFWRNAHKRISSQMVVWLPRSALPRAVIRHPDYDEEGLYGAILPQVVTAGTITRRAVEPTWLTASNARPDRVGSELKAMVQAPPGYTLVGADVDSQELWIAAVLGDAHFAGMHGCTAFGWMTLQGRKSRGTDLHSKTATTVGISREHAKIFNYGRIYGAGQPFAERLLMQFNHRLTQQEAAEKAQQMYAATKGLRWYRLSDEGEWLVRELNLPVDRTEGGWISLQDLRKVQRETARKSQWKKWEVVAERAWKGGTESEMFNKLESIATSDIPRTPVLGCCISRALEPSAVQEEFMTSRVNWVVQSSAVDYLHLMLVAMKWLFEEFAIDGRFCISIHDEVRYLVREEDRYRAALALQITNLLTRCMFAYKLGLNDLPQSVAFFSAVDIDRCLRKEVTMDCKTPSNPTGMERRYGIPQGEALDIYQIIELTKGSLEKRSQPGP

[14] = Selectivity for inhibition of HIV wild type reverse transcriptase over inhibition of human recombinant DNA polymerase gamma
PBMC [15] = experiment: Drug metabolism in Beagle dog PBMC assessed as 5-[(6-Amino-purin-9-yl)-4-fluoro-2,5-dihydro-furan-2-yloxymethyl] phosphonic acid diphosphate level after 5 hrs; type: ADME, cell-based, Canis lupus familiaris
Summary of the method: (§1)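 Beagle dogs were given a single oral dose of 3 mg/kg. The prodrug was followed in plasma. The parent diacid and its active diphosphate metabolite were followed inside isolated PBMCs over time after dosing. Plasma half-life and PBMC-to-plasma levels were derived from these time-course profiles.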

[16] = Drug metabolism in Beagle dog assessed as ratio of GS-9148 level in PBMC to plasma at 3 mg/kg, po up to 20 mins; type: ADME, organism-based, Canis lupus familiaris; parameters: dose 3 mg/kg, route oral; details: in vivo, 2 h, in the assay text read “up to 2 hrs” for “up to 20 mins”; summary of the method: as §1
[17] = Cytotoxicity against human HepG2 cells assessed as inhibition of mitochondrial DNA replication after 14 days; details: read-out: MTC50
[18] = Human immunodeficiency virus 1, 3B, MT2, 120 h

SMILES	CC50 at 120 h [1] [µM]	EC50 ([2]; mt2) [µM]	Activity [3] [pmol/min]	Activity (PBMC [4]) [pmol/min]	half-life at 2 µM [7] [min]	half-life at 2 µM [5] [min]	clearance at 24 h [10] [mL/min/kg]	further results
CC(C)OC(=O)[C@H](C)NP(=O)(CO[C@@H]1C=C(F)[C@H](n2cnc3c(N)ncnc32)O1)Oc1ccccc1 (stereo in doubt; 24) [(2S)-ISOPROPYL 2-(((2R,5R)-5-(6-AMINO-9H-PURIN-9-YL)-4-FLUORO-2,5-DIHYDROFURAN-2-YLOXY)(PHENOXY)PHOSPHORYLAMINO)PROPANOATE (ENANTIOMERIC MIX)]	139	0.0092	35000	20	15	–	–	t1/2 [5]: 103 min; half-life at 2 µM [6]: 159 min; half-life at 2 µM [8]: 106 min
C[C@H](NP(=O)(CO[C@@H]1C=C(F)[C@H](n2cnc3c(N)ncnc32)O1)Oc1ccccc1)C(=O)OC1CCC1.Cl.Cl (some centres not stated)	–	0.021	23997	19	3.9	52	–	bioavailability [9]: 18%
C[C@H](NP(=O)(CO[C@@H]1C=C(F)[C@H](n2cnc3c(N)ncnc32)O1)Oc1ccccc1)C(=O)OC1CCC1 (stereo in doubt; 18r) [(2S)-CYCLOBUTYL 2-((((2R,5R)-5-(6-AMINO-9H-PURIN-9-YL)-4-FLUORO-2,5-DIHYDROFURAN-2-YLOXY)METHYL)(PHENOXY)PHOSPHORYLAMINO)PROPANOATE (ENANTIOMERIC MIX)]	57	0.036	18150	7.7	25	–	46	t1/2 [5]: 100 min; half-life at 2 µM [6]: 98 min; half-life at 2 µM [8]: 122 min
C[C@H](NP(=O)(CO[C@@H]1C=C(F)[C@H](n2cnc3c(N)ncnc32)O1)Oc1ccccc1)C(=O)OC1CCC1 (stereo in doubt; 18r(A)) [(2S)-CYCLOBUTYL 2-((((2R,5R)-5-(6-AMINO-9H-PURIN-9-YL)-4-FLUORO-2,5-DIHYDROFURAN-2-YLOXY)METHYL)(PHENOXY)PHOSPHORYLAMINO)PROPANOATE (ENANTIOMERIC MIX)]	–	> 0.045	2527	3.2	–	140	–	bioavailability [9]: 9.8%; t1/2 ([7]; s9, 2 µM, 2 µM): 32 min
CC(C)COC(=O)[C@H](Cc1ccccc1)NP(=O)(CO[C@@H]1C=C(F)[C@H](n2cnc3c(N)ncnc32)O1)Oc1ccccc1 (some centres not stated)	38.3	–	29655	31	8.3	28	61.7	bioavailability [11]: 2.6%; EC50 [2, 18]: 0.006 µM
Nc1ncnc2c1ncn2[C@@H]1O[C@H](OCP(=O)(O)OP(=O)(O)OP(=O)(O)O)C=C1F	–	–	–	–	–	–	–	IC50 [12]: 1.9 µM; Activity [13]: 100 µM; fold change (FC) [14]: > 130; Activity (PBMC [15]): > 9 µM
Nc1ncnc2c1ncn2[C@@H]1O[C@H](OCP(=O)(O)O)C=C1F [GS-9148]	> 100	–	–	–	–	–	–	Ratio [16]: 10; EC50 [2, 18]: 10.6 µM; CC50 at 336 h [17]: > 300 µM
CC(C)OC(=O)[C@H](C)N[P@](=O)(CO[C@H](C)Cn1cnc2c(N)ncnc21)Oc1ccccc1 [TENOFOVIR ALAFENAMIDE]	–	–	–	–	–	–	37.2	bioavailability [11]: 21%
